The text below walks through data of ChEMBL document CHEMBL1759892 (Bioorg Med Chem Lett, 2011).

The target in series [1] is T1, Adenosine receptor A2b (Homo sapiens, UniProt P29275).
T1 sequence (P29275 whole entry): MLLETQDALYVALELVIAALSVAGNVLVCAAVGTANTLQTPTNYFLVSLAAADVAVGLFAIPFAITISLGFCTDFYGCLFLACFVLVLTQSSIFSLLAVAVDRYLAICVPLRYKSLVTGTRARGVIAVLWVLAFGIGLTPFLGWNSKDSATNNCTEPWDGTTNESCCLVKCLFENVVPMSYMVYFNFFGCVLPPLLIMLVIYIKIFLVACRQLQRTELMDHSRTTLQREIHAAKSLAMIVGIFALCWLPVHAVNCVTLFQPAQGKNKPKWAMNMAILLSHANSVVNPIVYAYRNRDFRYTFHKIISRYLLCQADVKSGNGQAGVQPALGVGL
Put plainly: Inhibition of human adenosine A2B receptor expressed in CHO cells assessed as decrease in cellular cAMP level after 20 to 25 mins. Format: functional, cell-based.

Series [2] has as its target T2, Adenosine receptor A1 (Homo sapiens, UniProt P30542).
T2 sequence (P30542 whole entry): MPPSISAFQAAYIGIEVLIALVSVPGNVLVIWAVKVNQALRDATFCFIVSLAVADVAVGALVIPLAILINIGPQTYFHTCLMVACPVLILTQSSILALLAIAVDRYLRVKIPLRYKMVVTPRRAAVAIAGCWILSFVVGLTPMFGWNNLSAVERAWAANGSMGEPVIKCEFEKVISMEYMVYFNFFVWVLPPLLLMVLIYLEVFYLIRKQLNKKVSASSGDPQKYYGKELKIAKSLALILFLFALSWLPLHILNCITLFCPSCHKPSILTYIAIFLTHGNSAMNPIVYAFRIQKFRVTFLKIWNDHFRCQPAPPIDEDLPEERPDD
Put plainly: Displacement of [3H]-DPCPX from human adenosine A1 receptor after 1 hr. In a few lines:
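Human A1 receptor membranes, diluted in HEPES 50 mM, NaCl 100 mM, MgCl2 1 mM, were incubated with [3H]-DPCPX (4.8 nM final) and test compound for 1 h at room temperature with orbital shaking. Reactions were filtered on polyethyleneimine-treated filter plates, air dried and counted by scintillation. Values given as Ki.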

Series [3] concerns the target Adenosine receptor A2a (Homo sapiens, UniProt P29274). The experiment in a line: Displacement of [3H]ZM241385 from human adenosine A2A receptor after 1 hr.
Series [4] deals with T1, Adenosine receptor A2b. Put plainly: Displacement of [3H]ZM241385 from human adenosine A2B receptor expressed in CHO cells after 1 hr. Format: cell-based. In a few lines:
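Whole CHO cells expressing human A2B were harvested mechanically at 80% confluence, frozen in aliquots and resuspended in assay buffer on the day of assay. Cells were incubated with [3H]-ZM241385 (30 nM final) and test compound for 1 h at room temperature with orbital shaking. Reactions were filtered on polyethyleneimine-treated plates and counted by scintillation. Values given as Ki.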

For series [5], the target named is Cytochrome P450 2C9 (Homo sapiens, UniProt P11712). Put plainly: Inhibition of CYP2C9. Format: ADME.
Chain of Cytochrome P450 2C9 (P11712 whole entry): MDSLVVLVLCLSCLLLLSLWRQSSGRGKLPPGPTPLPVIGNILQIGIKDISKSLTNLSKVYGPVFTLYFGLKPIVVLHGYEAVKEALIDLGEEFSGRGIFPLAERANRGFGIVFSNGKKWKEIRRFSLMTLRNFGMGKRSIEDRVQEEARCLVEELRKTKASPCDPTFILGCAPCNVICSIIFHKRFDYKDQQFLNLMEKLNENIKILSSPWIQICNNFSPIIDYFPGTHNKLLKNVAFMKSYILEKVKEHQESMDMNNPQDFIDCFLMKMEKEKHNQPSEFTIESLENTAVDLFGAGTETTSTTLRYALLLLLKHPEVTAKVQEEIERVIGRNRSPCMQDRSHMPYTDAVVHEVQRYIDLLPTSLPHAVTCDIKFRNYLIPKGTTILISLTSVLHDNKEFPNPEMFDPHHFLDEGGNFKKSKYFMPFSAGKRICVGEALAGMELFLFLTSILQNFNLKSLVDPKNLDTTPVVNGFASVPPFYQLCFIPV
In series [6] the target is Cytochrome P450 2C19 (Homo sapiens, UniProt P33261). Put plainly: Inhibition of CYP2C19. Format: ADME.
Chain of Cytochrome P450 2C19 (P33261 whole entry): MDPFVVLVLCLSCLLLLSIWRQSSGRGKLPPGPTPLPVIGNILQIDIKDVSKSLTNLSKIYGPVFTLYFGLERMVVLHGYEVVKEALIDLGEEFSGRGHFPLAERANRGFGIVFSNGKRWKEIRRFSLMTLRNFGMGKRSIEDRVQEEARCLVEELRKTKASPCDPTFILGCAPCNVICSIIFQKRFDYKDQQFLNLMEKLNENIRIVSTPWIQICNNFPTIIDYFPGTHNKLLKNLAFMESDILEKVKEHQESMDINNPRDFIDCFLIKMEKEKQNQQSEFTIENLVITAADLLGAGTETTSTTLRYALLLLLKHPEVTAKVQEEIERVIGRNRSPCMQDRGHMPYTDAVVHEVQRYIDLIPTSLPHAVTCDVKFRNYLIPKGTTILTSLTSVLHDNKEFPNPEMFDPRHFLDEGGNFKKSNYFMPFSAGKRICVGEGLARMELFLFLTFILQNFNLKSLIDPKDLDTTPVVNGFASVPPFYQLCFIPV
The target in series [7] is Cytochrome P450 2D6 (Homo sapiens, UniProt P10635). Put plainly: Inhibition of CYP2D6. Format: ADME.
Chain of Cytochrome P450 2D6 (P10635 whole entry): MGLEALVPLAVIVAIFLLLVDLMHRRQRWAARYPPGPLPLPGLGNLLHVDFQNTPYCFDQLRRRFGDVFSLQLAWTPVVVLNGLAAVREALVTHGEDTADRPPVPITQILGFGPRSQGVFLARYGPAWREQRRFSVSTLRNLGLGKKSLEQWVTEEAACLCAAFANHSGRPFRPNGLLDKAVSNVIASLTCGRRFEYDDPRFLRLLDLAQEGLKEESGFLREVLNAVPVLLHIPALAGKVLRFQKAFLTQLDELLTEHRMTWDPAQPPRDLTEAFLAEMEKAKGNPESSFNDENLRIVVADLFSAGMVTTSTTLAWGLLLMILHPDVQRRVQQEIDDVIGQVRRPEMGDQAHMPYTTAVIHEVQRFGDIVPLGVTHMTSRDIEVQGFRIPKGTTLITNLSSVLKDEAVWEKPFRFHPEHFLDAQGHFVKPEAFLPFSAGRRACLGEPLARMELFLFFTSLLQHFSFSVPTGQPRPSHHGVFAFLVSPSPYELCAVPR
Series [8] concerns the target Cytochrome P450 3A4 (Homo sapiens, UniProt P08684). Put plainly: Inhibition of CYP3A4. Format: ADME.
Series [9] addresses Voltage-gated inwardly rectifying potassium channel KCNH2 (Homo sapiens, UniProt Q12809). The experiment in a line: Inhibition of human ERG.
Series [10] concerns Salmonella typhimurium. The experiment in a line: Genotoxicity in Salmonella Typhimurium by Ames test in presence of S9 fraction. Format: toxicity, organism-based. As to conditions: salmonella enterica subsp. enterica serovar typhimurium.

Chain of Adenosine receptor A2a (P29274 whole entry): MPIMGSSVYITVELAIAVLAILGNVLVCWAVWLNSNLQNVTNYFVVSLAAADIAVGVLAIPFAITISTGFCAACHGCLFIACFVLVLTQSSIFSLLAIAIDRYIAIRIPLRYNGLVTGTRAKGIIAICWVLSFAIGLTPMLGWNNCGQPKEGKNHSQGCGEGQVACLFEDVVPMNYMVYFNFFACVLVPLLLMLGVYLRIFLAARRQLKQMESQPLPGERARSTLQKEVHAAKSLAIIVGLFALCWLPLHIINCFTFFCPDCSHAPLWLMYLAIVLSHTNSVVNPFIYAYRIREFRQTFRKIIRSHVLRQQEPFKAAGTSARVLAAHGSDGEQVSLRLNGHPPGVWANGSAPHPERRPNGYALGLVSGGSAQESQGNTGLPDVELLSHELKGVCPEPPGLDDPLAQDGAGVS
Chain of Voltage-gated inwardly rectifying potassium channel KCNH2 (Q12809 whole entry): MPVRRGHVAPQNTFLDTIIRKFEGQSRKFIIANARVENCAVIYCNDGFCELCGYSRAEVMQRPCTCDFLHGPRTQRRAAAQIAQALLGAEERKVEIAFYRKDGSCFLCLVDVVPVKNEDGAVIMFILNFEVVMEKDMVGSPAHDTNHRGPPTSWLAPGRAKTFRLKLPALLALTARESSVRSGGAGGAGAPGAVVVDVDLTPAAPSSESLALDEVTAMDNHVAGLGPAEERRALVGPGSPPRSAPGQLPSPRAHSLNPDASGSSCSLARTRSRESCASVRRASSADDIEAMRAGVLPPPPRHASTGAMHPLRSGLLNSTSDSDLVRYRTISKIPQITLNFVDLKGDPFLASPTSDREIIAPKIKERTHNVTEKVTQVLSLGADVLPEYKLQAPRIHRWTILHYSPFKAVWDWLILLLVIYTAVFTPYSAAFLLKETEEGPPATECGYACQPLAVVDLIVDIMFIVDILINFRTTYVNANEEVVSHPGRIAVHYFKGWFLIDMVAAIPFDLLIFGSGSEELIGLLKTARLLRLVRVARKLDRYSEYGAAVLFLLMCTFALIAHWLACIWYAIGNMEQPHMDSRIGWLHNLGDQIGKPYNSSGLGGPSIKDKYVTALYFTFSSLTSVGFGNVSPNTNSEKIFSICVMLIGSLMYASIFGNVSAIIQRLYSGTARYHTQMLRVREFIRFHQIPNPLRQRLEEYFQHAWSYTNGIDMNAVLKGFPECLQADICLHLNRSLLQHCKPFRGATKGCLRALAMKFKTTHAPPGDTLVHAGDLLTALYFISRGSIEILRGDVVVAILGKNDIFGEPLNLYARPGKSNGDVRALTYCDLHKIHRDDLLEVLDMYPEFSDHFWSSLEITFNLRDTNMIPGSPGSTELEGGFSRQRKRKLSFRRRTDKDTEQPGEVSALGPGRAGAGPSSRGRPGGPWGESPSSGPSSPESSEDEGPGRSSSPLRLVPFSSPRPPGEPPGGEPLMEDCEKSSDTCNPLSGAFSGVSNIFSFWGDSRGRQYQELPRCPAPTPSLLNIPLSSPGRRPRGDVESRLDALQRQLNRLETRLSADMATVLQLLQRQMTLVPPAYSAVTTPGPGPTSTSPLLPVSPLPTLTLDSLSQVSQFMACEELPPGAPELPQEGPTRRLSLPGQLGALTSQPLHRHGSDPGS
Chain of Cytochrome P450 3A4 (P08684 whole entry): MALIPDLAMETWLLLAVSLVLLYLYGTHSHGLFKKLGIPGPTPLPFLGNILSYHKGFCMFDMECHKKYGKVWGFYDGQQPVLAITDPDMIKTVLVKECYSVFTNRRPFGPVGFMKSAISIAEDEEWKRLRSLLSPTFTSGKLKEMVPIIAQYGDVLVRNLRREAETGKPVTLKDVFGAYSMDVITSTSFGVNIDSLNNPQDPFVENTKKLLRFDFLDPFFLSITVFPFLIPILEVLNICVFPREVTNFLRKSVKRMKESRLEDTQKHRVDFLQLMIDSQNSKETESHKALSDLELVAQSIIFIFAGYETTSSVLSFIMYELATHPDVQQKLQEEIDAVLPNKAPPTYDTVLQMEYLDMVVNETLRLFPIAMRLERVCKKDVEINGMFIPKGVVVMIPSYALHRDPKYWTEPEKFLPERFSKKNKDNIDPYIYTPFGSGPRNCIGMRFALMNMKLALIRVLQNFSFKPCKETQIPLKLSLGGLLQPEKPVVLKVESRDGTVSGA

Regarding `CCN(C(C)=O)c1ccc(OC)c2nc(NC(=O)[C@@H]3CC[C@H](NCc4cccc(C(F)(F)F)c4)C3)sc12` (relative stereo), the IC50 in [1] came out at 19 nM. Besides, the Ki in series [2] came to 220 nM; in series [3] it was 180 nM.

Turning to `CCN(C(C)=O)c1ccc(OC)c2nc(NC(=O)N3CCC(O)(c4cccc(C(F)(F)F)c4)CC3)sc12`, the IC50 in series [1] is 8 nM. Moreover, the Ki in series [2] was determined as 19 nM; in series [3] it was 210 nM; in series [4], 5 nM.

Regarding `CCN(C(C)=O)c1ccc(OC)c2nc(NC(=O)[C@H]3CC[C@@H](NS(=O)(=O)c4cccc(C(F)(F)F)c4)CC3)sc12`, the IC50 in series [1] was 16 nM. Besides, the Ki in series [2] was 46 nM; in series [3], 110 nM.

With `CCN(C(C)=O)c1ccc(OC)c2nc(NC(=O)C3CCN(S(=O)(=O)c4cccc(C(F)(F)F)c4)CC3)sc12`, in [1], the IC50 amounted to 49 nM. Further, the Ki was found to be 78 nM in series [2] and 1040 nM in [3].

Consider `CCN(C(C)=O)c1ccc(OC)c2nc(NC(=O)[C@@H]3CCN(Cc4cccc(C(F)(F)F)c4)C3)sc12`, for which the IC50 in series [1] worked out at 72 nM.

As to `CCN(C(C)=O)c1ccc(OC)c2nc(NC(=O)[C@H]3CC[C@H](NC(=O)c4cccc(C(F)(F)F)c4)CC3)sc12`, the IC50 in series [1] was 28 nM. Moreover, the Ki is 7 nM in series [2] and 470 nM in [3].

Turning to `CCN(C(C)=O)c1ccc(OC)c2nc(NC(=O)N3CCC(S(=O)(=O)c4cccc(C(F)(F)F)c4)CC3)sc12`, the IC50 in series [1] turned out to be 20 nM. Besides, the figures for the Ki in series [2] and in [3] were 690 nM and 530 nM, respectively.

For `CCN(C(C)=O)c1ccc(OC)c2nc(NC(=O)C3CCN(C(=O)c4cccc(C(F)(F)F)c4)CC3)sc12`, in series [1], the IC50 stood at 17 nM. Moreover, the Ki in series [2] stood at 2 nM; in series [3] it was 230 nM.

In the case of `CCN(C(C)=O)c1ccc(OC)c2nc(NC(=O)[C@H]3CCN(C(=O)c4cccc(C(F)(F)F)c4)C3)sc12`, the IC50 in [1] is 41 nM. For the same compound, the inhibition constant (Ki) was found to be 120 nM in [2] and 710 nM in [3].

With `CCN(C(C)=O)c1ccc(OC)c2nc(NC(=O)C3CCN(Cc4cccc(C(F)(F)F)c4)CC3)sc12`, in series [1], the IC50 was determined as 44 nM. Besides, the values for the Ki in [2] and in [3] were 10 nM and 1000 nM, respectively.

For the compound `CCN(C(C)=O)c1ccc(OC)c2nc(NC(=O)[C@@H]3CC[C@@H](NC(=O)c4cccc(C(F)(F)F)c4)C3)sc12`, the IC50 in series [1] stood at 8 nM. The Ki in series [2] and in series [3] was 31 nM throughout.

`CCN(C(C)=O)c1ccc(OC)c2nc(NC(=O)[C@@H]3CCN(C(=O)c4cccc(C(F)(F)F)c4)C3)sc12`: the IC50 in series [1] came to 14 nM. Further, the Ki is 100 nM in series [2], 2040 nM in series [3] and 18 nM in series [4].

Take `CCN(C(C)=O)c1ccc(OC)c2nc(NC(=O)c3ccnn3C)sc12`: the IC50 in series [5] is greater than 50000 nM; in series [6], greater than 50000 nM; in [7], greater than 50000 nM; in series [8], greater than 50000 nM; in series [9] it was greater than 100000 nM. Moreover, the Activity entry in series [10] is on record as “Non-toxic”.

Regarding `CCN(C(C)=O)c1ccc(OC)c2nc(NC(=O)N3CCC(c4cccc(C(F)(F)F)c4)CC3)sc12`, the IC50 in series [1] is 18 nM. Moreover, the Ki in series [2] came out at 5 nM; in [3] it was 240 nM.

Turning to `CCN(C(C)=O)c1ccc(OC)c2nc(NC(=O)[C@@H]3CC[C@H](NC(=O)c4cccc(C(F)(F)F)c4)C3)sc12`, the IC50 in series [1] stood at 8 nM. Besides, the Ki in [2] came out at 61 nM; in [3], 81 nM.

Consider `CCN(C(C)=O)c1ccc(OC)c2nc(NC(=O)[C@H]3CC[C@@H](NC(=O)c4cccc(C(F)(F)F)c4)CC3)sc12`, for which, in [1], the IC50 stood at 26 nM. In addition, the results for the Ki in series [2] and in series [3] were 20 nM and 52 nM, respectively.

Consider `CCN(C(C)=O)c1ccc(OC)c2nc(NC(=O)[C@@H]3CCN(S(=O)(=O)c4cccc(C(F)(F)F)c4)C3)sc12`, for which the IC50 in series [1] came to 42 nM. The Ki in series [2] was found to be 220 nM; in series [3], 600 nM.
